Series [1] is filed under the species Mus musculus. As to the kind of experiment: Minimal dose to produce side effects was determined for salivation in mice. Type of series: functional. In short, it runs like this:
(§1)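 Mice fasted overnight, dosed ip or po at 10 mL/kg and housed singly in novel cages. Salivation, tremor and diarrhea each scored on a 5-point scale at 15, 30 and 60 min post-dose. Value is the minimal dose producing the sign.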

The species entered for series [2] is Mus musculus. As to the kind of experiment: Minimal dose to produce side effects was determined for tremor in mice. The series is classed as functional. In outline:
as §1

The species entered for series [3] is Mus musculus. As to the kind of experiment: Minimal dose to produce side effects was determined for diarrhea in mice. The series is classed as functional. In outline: as §1
Series [4] is filed under the species Mus musculus. Nature of the series: Minimal dose to produce side effects was determined for salivation. The series is classed as functional. In short, it runs like this: as §1
For series [5], the species on record is Mus musculus. As to the kind of experiment: Minimal dose to produce side effects was determined for tremor. The series is classed as functional. In outline:
as §1

The species entered for series [6] is Mus musculus. As to the kind of experiment: Minimal dose to produce side effects was determined for diarrhea. The series is classed as functional. In short, it runs like this: as §1
A short description of series [7]: Lethal dose was measured at 24 hour in mice following intraperitoneal administration. The series is classed as toxicity, organism-based. Particulars: mouse, in vivo, ip. In outline: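 Mice fasted overnight and dosed ip at 10 mL/kg, then housed singly in novel cages. Lethality scored over 24 h using at least four dose levels with nine animals per dose. LD50 calculated by Spearman-Karber.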

A further series has as its target Acetylcholinesterase (Homo sapiens, UniProt P22303). As to the kind of experiment: In vitro inhibitory activity against human acetylcholinesterase. Type of series: functional.

Molecules are shown by their SMILES.

One may read the LD50 as the dose at which mortality reaches 50%. A lower LD50 goes with greater toxicity. The term IC50 denotes the point on the concentration scale where inhibition reaches its midpoint.

Chain of Acetylcholinesterase (P22303 whole entry): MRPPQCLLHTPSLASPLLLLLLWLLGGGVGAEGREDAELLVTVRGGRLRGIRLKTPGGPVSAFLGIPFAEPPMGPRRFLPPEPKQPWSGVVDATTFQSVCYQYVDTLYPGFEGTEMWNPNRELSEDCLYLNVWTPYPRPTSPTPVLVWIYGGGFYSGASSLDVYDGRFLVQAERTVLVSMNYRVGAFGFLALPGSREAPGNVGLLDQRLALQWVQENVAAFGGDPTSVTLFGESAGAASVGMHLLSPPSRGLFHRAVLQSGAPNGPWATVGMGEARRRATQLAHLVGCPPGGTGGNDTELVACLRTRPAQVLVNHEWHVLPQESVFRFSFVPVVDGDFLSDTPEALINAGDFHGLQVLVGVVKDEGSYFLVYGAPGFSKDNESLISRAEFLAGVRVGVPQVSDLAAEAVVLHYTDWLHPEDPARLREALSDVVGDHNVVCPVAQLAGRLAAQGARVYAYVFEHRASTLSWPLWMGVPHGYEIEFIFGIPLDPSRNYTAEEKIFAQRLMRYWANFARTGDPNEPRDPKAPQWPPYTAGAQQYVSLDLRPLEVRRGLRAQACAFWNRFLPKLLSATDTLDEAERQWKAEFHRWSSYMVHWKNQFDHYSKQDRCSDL

On to `CNC(=O)Oc1ccc2c(c1)[C@]1(C)CCN(C)[C@@H]1N2C` [PHYSOSTIGMINE], for which the Dose in the series listed under Mus musculus [1], in the series listed under Mus musculus [2] and in the series listed under Mus musculus [3] was 0.32 mg/kg throughout.

Turning to `CCCCCCNC(=O)Oc1ccc2c(c1)[C@]1(C)CCN(CC)[C@@H]1C2`, the values for the Dose in the series filed under Mus musculus [4], in the series filed under Mus musculus [5] and in the series listed under Mus musculus [6] were 3.2 mg/kg, 3.2 mg/kg and 1.8 mg/kg, respectively. The same molecule registered a 50% lethal dose (LD50) at 24 h in series [7] of 4 mg/kg.

For the molecule `CCCCCCNC(=O)Oc1ccc2c(c1)C1CCN(CC)C2C1` (stereo unspecified), the 50% inhibitory concentration (IC50) on Acetylcholinesterase was found to be 125 nM. The Dose in the series listed under Mus musculus [4] was determined as 3.2 mg/kg; in the series listed under Mus musculus [5], 3.2 mg/kg; in the series listed under Mus musculus [6] it was 1.8 mg/kg. The LD50 at 24 h in series [7] turned out to be 9 mg/kg.

In the case of `CCCCCCNC(=O)Oc1ccc2c(c1)C1(C)CCN(CC)C2C1` (stereo unspecified), half-maximal inhibition on Acetylcholinesterase (IC50) required 133 nM. The molecule also returned an LD50 at 24 h in series [7] of 9 mg/kg.

As for `CCN1CCC2CC1c1ccc(OC(=O)NC)cc12` (stereo unspecified), the half-inhibitory concentration (IC50) against Acetylcholinesterase was 171 nM. The molecule further returned a 50% lethal dose (LD50) at 24 h in series [7] of 1 mg/kg.

For the molecule `CCCCCCCNC(=O)Oc1ccc2c(c1)[C@]1(C)CCN(C)[C@@H]1N2C` [EPTASTIGMINE], the Dose in the series listed under Mus musculus [4] stood at 10 mg/kg; in the series filed under Mus musculus [5] it was 10 mg/kg; in the series listed under Mus musculus [6] it was 1.8 mg/kg.

Consider `CCCCNC(=O)Oc1ccc2c(c1)C1CCN(CC)C2C1` (stereo unspecified), for which the midpoint of inhibition on Acetylcholinesterase, the IC50, lay at 206 nM.

In turn, `CCCCCCCNC(=O)Oc1ccc2c(c1)C1CCN(C)C2C1` (stereo unspecified) showed an IC50 at Acetylcholinesterase of 143 nM. The Dose in the series listed under Mus musculus [4] and in the series listed under Mus musculus [5] was 10 mg/kg each time. This molecule registered an LD50 at 24 h in series [7] of 18 mg/kg.

Take `CCCCCCCNC(=O)Oc1ccc2c(c1)C1CCN(CC)C2C1` (stereo unspecified): the IC50 at Acetylcholinesterase stood at 169 nM. The Dose in the series filed under Mus musculus [4] came out at 17.8 mg/kg; in the series listed under Mus musculus [5], 17.8 mg/kg; in the series filed under Mus musculus [6], 3.2 mg/kg. In addition, the median lethal dose (LD50) at 24 h in series [7] worked out at 22 mg/kg.

As for `CCCCCCNC(=O)Oc1ccc2c(c1)C1CCN(C)C2C1` (stereo unspecified), the Dose in the series filed under Mus musculus [4] was determined as 5.6 mg/kg; in the series listed under Mus musculus [5] it was 3.2 mg/kg. The same molecule returned a 50% lethal dose (LD50) at 24 h in series [7] of 6 mg/kg.

Regarding `CCCCCCCNC(=O)Oc1ccc2c(c1)C1(C)CCN(CC)C2C1` (stereo unspecified), the midpoint of inhibition at Acetylcholinesterase, the IC50, lay at 159 nM. Besides, the values for the Dose in the series filed under Mus musculus [5] and in the series filed under Mus musculus [6] were 1.8 mg/kg and 1 mg/kg, respectively. In series [7], this molecule came in with a 50% lethal dose (LD50) at 24 h of 4 mg/kg.

These data come from ChEMBL document CHEMBL1127559, “Syntheses and anticholinesterase activity of tetrahydrobenzazepine carbamates” (J Med Chem, 1994).
